Assay results reported in ChEMBL document CHEMBL4138177, “Design and synthesis of short amphiphilic cationic peptidomimetics based on biphenyl backbone as antibacterial agents” (Eur J Med Chem, 2018).
≈ marks a conversion by molar mass, not a printed value. Calls of active or inactive are those of the source. The rule behind the calls is not given here.

Assays:
[1] = test system: Escherichia coli; experiment: Antimicrobial activity against Escherichia coli K-12 after 18 to 24 hrs by spectrophotometry based broth micro dilution assay; assay type: functional; settings: read-out: MIC100
Method in brief: (§1)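 CLSI broth microdilution. Mid-log cells grown in MHB at 37 °C, shaken 120 rpm, washed three times in PBS pH 7.4, diluted in fresh MHB to a final 1–2 × 10⁵ cfu/mL. Two-fold serial dilutions from 250 down to 3.9 µM. Incubated 18–24 h at 37 °C, 120 rpm. A600 read; MIC taken as the lowest concentration giving 100% growth inhibition. Triplicate, three independent experiments.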

[2] = test system: Staphylococcus aureus; experiment: Antimicrobial activity against Staphylococcus aureus SA38 after 18 to 24 hrs by spectrophotometry based broth micro dilution assay; assay type: functional; settings: read-out: MIC100; method in brief: as §1
[3] = test system: Pseudomonas aeruginosa; experiment: Antimicrobial activity against Pseudomonas aeruginosa PAO1 after 18 to 24 hrs by spectrophotometry based broth micro dilution assay; assay type: functional; settings: read-out: MIC100; method in brief: as §1
[4] = test system: MRC5; experiment: Cytotoxicity against human MRC5 cells after 72 hrs by Alamar blue staining-based spectrophotometric analysis; assay type: cell-based; settings: for IC50: Homo sapiens, MRC5, 72 h; for Activity: human, mrc5, 72 h
Method in brief: (§2)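 MRC-5 lung fibroblasts grown in MEM with 10% FCS, 37 °C, 5% CO₂. Seeded at 2 × 10⁴ cells/well to confluence, then treated 24 h later for 72 h. Medium replaced with 10% Alamar blue for 6 h and absorbance read. Viability expressed as % of untreated cells and IC50 derived. Triplicate, three independent experiments.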

[5] = test system: Escherichia coli; experiment: Induction of cytoplasmic membrane disruption in Escherichia coli K-12 at 3.9 to 31.2 uM by diSC3-5 dye-based luminescence spectrophotometric analysis; assay type: functional, organism-based
[6] = test system: Staphylococcus aureus; experiment: Induction of cytoplasmic membrane disruption in Staphylococcus aureus SA38 at 7.8 to 62.5 uM measured within 3 mins by diSC3-5 dye-based luminescence spectrophotometric analysis; assay type: functional, organism-based
[7] = test system: MRC5; experiment: Cytotoxicity against human MRC5 cells up to 350 uM after 72 hrs by Alamar blue staining-based spectrophotometric analysis; assay type: cell-based; settings: mrc5, 72 h; method in brief: as §2
[8] = test system: Staphylococcus aureus; experiment: Antibiofilm activity against drug-resistant pre-formed Staphylococcus aureus biofilms assessed as inhibition of biomass formation at 4 times MIC; assay type: functional
[9] = test system: Lipid bilayer; experiment: Binding affinity to negatively charged tethered bilayer lipid membranes assessed as increase in membrane capacitance changes at 10 uM by electrochemical impedance spectroscopic analysis
Method in brief: (§3)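 Tethered bilayer membranes formed from a mobile phase of 70% diphytanyl-glycero-phosphatidylcholine and 30% diphytanyl-diglyceride ether (3 mM in ethanol), associated for 2 min, then washed with PBS to give zwitterionic membranes. A variant mobile phase gave negatively charged membranes. Conduction and capacitance measured by AC impedance spectroscopy with Lev-Mar fitting. Triplicate.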

[10] = test system: Lipid bilayer; experiment: Binding affinity to zwitterionic tethered bilayer lipid membranes assessed as increase in membrane capacitance changes at 10 uM by electrochemical impedance spectroscopic analysis; method in brief: as §3
[11] = test system: Staphylococcus aureus; experiment: Induction of cytoplasmic membrane disruption in Staphylococcus aureus SA38 at 31.2 uM measured within 3 mins by diSC3-5 dye-based luminescence spectrophotometric analysis; assay type: functional, organism-based
[12] = test system: Lipid bilayer; experiment: Binding affinity to zwitterionic tethered bilayer lipid membranes assessed as increase in membrane capacitance changes at 0.1 to 100 uM by electrochemical impedance spectroscopic analysis; method in brief: as §3
[13] = test system: Lipid bilayer; experiment: Binding affinity to negatively charged tethered bilayer lipid membranes assessed as increase in membrane capacitance changes at 0.1 to 100 uM by electrochemical impedance spectroscopic analysis; method in brief: as §3
[14] = test system: Lipid bilayer; experiment: Binding affinity to zwitterionic tethered bilayer lipid membranes assessed as increase in membrane conduction response by electrochemical impedance spectroscopic analysis; method in brief: as §3
[15] = test system: Lipid bilayer; experiment: Binding affinity to negatively charged tethered bilayer lipid membranes assessed as increase in membrane conduction response at 0.1 to 100 uM by electrochemical impedance spectroscopic analysis; method in brief: as §3
[16] = test system: Staphylococcus aureus; experiment: Antibiofilm activity against Staphylococcus aureus SA38 assessed as inhibition of biofilm formation at 250 uM after 24 hrs by crystal violet staining based assay relative to control; assay type: functional; settings: SA38, 24 h
Method in brief: (§4)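 Overnight culture diluted 1:20 in LB and grown overnight at 37 °C, 150 rpm, in 96-well plates. Compounds added at 250 µM from DMSO stock; controls received equal DMSO. Incubated overnight at 37 °C, 150 rpm. Biofilm on polystyrene quantified by crystal violet staining. Triplicate, three independent experiments.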

[17] = test system: Escherichia coli; experiment: Antibiofilm activity against Escherichia coli K-12 assessed as inhibition of biofilm formation at 250 uM after 24 hrs by crystal violet staining based assay relative to control; assay type: functional; settings: K-12, 24 h; method in brief: as §4

## NCCNC(=O)c1cccc(-c2cccc(NC(=O)[C@H](Cc3c[nH]c4ccccc34)NC(=O)[C@@H](N)Cc3ccccc3)c2)c1
[1]
  MIC: > 125 µM
[2]
  MIC: 62.5 µM (≈ 36.8 µg/mL)
[3]
  MIC: 250 µM (≈ 147 µg/mL)

## NCCCC[C@H](NC(=O)c1cccc(-c2cccc(NC(=O)[C@@H](N)Cc3c[nH]c4ccccc34)c2)c1)C(=O)NCCN
[1]
  MIC: > 125 µM
[2]
  MIC: 31.2 µM (≈ 17.8 µg/mL)
[3]
  MIC: > 250 µM

## N=C(N)NCCC[C@H](NC(=O)c1cccc(-c2cccc(NC(=O)[C@H](Cc3c[nH]c4ccccc34)NC(=O)[C@@H](N)Cc3ccccc3)c2)c1)C(=O)NCCNC(=N)N
[4]
  IC50: > 300 µM
  Activity: Dose-dependent effect
[5]
  Activity: Active
[1]
  MIC: 7.8 µM (≈ 6.14 µg/mL)
[6]
  Activity: Active
[2]
  MIC: 15.6 µM (≈ 12.3 µg/mL)
[7]
  Activity: Non-Toxic

## CC[C@H](C)[C@H](NC(=O)[C@H](CCCCN)NC(=O)[C@H](CCC(=O)O)NC(=O)[C@H](CCCCN)NC(=O)[C@H](CO)NC(=O)[C@H](CCCCN)NC(=O)[C@H](CCCNC(=N)N)NC(=O)[C@H](Cc1ccccc1)NC(=O)[C@H](Cc1ccccc1)NC(=O)[C@H](CC(=O)O)NC(=O)CNC(=O)[C@H](CC(C)C)NC(=O)[C@@H](N)CC(C)C)C(=O)NCC(=O)N[C@@H](CCCCN)C(=O)N[C@@H](CCC(=O)O)C(=O)N[C@@H](Cc1ccccc1)C(=O)N[C@@H](CCCCN)C(=O)N[C@@H](CCCNC(=N)N)C(=O)N[C@H](C(=O)N[C@H](C(=O)N[C@@H](CCC(N)=O)C(=O)N[C@@H](CCCNC(=N)N)C(=O)N[C@H](C(=O)N[C@@H](CCCCN)C(=O)N[C@@H](CC(=O)O)C(=O)N[C@@H](Cc1ccccc1)C(=O)N[C@@H](CC(C)C)C(=O)N[C@@H](CCCNC(=N)N)C(=O)N[C@@H](CC(N)=O)C(=O)N[C@@H](CC(C)C)C(=O)N[C@H](C(=O)N1CCC[C@H]1C(=O)N[C@@H](CCCNC(=N)N)C(=O)N[C@H](C(=O)N[C@@H](CCC(=O)O)C(=O)N[C@@H](CO)C(=O)O)[C@@H](C)O)C(C)C)[C@@H](C)CC)C(C)C)[C@@H](C)CC [CATHELICIDIN]
[8]
  inhibition (INH): 40%

## NCCNC(=O)c1cccc(-c2cccc(NC(=O)[C@@H](N)Cc3c[nH]c4ccccc34)c2)c1
[1]
  MIC: > 125 µM
[2]
  MIC: 125 µM (≈ 55.2 µg/mL)
[3]
  MIC: > 250 µM

## COC(=O)[C@H](CCCNC(=N)N)NC(=O)c1cccc(-c2cccc(NC(=O)[C@@H](N)Cc3c[nH]c4ccccc34)c2)c1
[4]
  IC50: > 300 µM
  Activity: Dose-dependent effect
[1]
  MIC: > 125 µM
[2]
  MIC: 62.5 µM (≈ 35.6 µg/mL)
[7]
  Activity: Non-Toxic
[3]
  MIC: > 250 µM

## N=C(N)NCCNC(=O)c1cccc(-c2cccc(N)c2)c1
[9]
  Activity: inactive
[1]
  MIC: > 125 µM
[10]
  Activity: inactive
[2]
  MIC: 62.5 µM (≈ 18.6 µg/mL)
[3]
  MIC: > 250 µM

## N=C(N)NCCNC(=O)[C@H](CCCCN)NC(=O)c1cccc(-c2cccc(NC(=O)[C@H](Cc3c[nH]c4ccccc34)NC(=O)[C@@H](N)Cc3ccccc3)c2)c1
[4]
  IC50: > 300 µM
  Activity: Dose-dependent effect
[1]
  MIC: 15.6 µM (≈ 11.8 µg/mL)
[2]
  MIC: 31.2 µM (≈ 23.7 µg/mL)
[11]
  Activity: Active
[7]
  Activity: Non-Toxic

## COC(=O)[C@H](CCCNC(=N)N)NC(=O)c1cccc(-c2cccc(NC(=O)[C@H](Cc3c[nH]c4ccccc34)NC(=O)[C@@H](N)Cc3ccccc3)c2)c1
[9]
  Activity: Active
[4]
  IC50: > 300 µM
  Activity: Dose-dependent effect
[12]
  Activity: inactive
[1]
  MIC: 125 µM (≈ 89.6 µg/mL)
[13]
  Activity: Dose-dependent effect
[10]
  Activity: Active
[2]
  MIC: 31.2 µM (≈ 22.4 µg/mL)
[14]
  Activity: Dose-dependent effect
[15]
  Activity: inactive
[7]
  Activity: Non-Toxic
[3]
  MIC: 250 µM (≈ 179 µg/mL)

## N=C(N)NCCNC(=O)[C@H](Cc1c[nH]c2ccccc12)NC(=O)[C@@H](N)Cc1ccccc1
[1]
  MIC: > 125 µM
[2]
  MIC: > 250 µM

## COC(=O)[C@H](CCCCN)NC(=O)c1cccc(-c2cccc(NC(=O)[C@@H](N)Cc3c[nH]c4ccccc34)c2)c1
[1]
  MIC: > 125 µM
[2]
  MIC: 31.2 µM (≈ 16.9 µg/mL)
[3]
  MIC: > 250 µM

## N=C(N)NCCNC(=O)c1cccc(-c2cccc(NC(=O)[C@@H](N)Cc3c[nH]c4ccccc34)c2)c1
[4]
  IC50: > 300 µM
  Activity: Dose-dependent effect
[1]
  MIC: > 125 µM
[16]
  inhibition at 250 µM: 41%
[2]
  MIC: 62.5 µM (≈ 30.2 µg/mL)
[17]
  inhibition at 250 µM: 39%
[7]
  Activity: Non-Toxic
[3]
  MIC: > 250 µM

## COC(=O)[C@H](CCCCN)NC(=O)c1cccc(-c2cccc(NC(=O)[C@H](Cc3c[nH]c4ccccc34)NC(=O)[C@@H](N)Cc3ccccc3)c2)c1
[9]
  Activity: Active
[4]
  IC50: > 300 µM
  Activity: Dose-dependent effect
[12]
  Activity: Dose-dependent effect
[1]
  MIC: 125 µM (≈ 86.1 µg/mL)
[13]
  Activity: Dose-dependent effect
[10]
  Activity: Active
[2]
  MIC: 31.2 µM (≈ 21.5 µg/mL)
[14]
  Activity: Dose-dependent effect
[15]
  Activity: inactive
[7]
  Activity: Non-Toxic
[3]
  MIC: 250 µM (≈ 172 µg/mL)

## N=C(N)NCCNC(=O)c1cccc(-c2cccc(NC(=O)[C@H](Cc3c[nH]c4ccccc34)NC(=O)[C@@H](N)Cc3ccccc3)c2)c1
[9]
  Activity: Active
[4]
  IC50: > 300 µM
  Activity: Dose-dependent effect
[12]
  Activity: Dose-dependent effect
[1]
  MIC: 31.2 µM (≈ 19.7 µg/mL)
[13]
  Activity: Dose-dependent effect
[10]
  Activity: Active
[2]
  MIC: 15.6 µM (≈ 9.84 µg/mL)
[14]
  Activity: Dose-dependent effect
[15]
  Activity: inactive
[7]
  Activity: Non-Toxic
[3]
  MIC: 250 µM (≈ 158 µg/mL)

## NCCCC[C@H](NC(=O)c1cccc(-c2cccc(NC(=O)[C@H](Cc3c[nH]c4ccccc34)NC(=O)[C@@H](N)Cc3ccccc3)c2)c1)C(=O)NCCN
[9]
  Activity: Active
[4]
  IC50: > 300 µM
  Activity: Dose-dependent effect
[12]
  Activity: Dose-dependent effect
[1]
  MIC: 31.2 µM (≈ 22.4 µg/mL)
[16]
  inhibition at 250 µM: 30%
[13]
  Activity: Dose-dependent effect
[10]
  Activity: Active
[2]
  MIC: 31.2 µM (≈ 22.4 µg/mL)
[14]
  Activity: Dose-dependent effect
[15]
  Activity: inactive
[17]
  inhibition at 250 µM: 8%
[11]
  Activity: Active
[7]
  Activity: Non-Toxic
[3]
  MIC: 250 µM (≈ 179 µg/mL)
